# Experimental data from ChEMBL document CHEMBL4028901, “Novel Antitubercular 6-Dialkylaminopyrimidine Carboxamides from Phenotypic Whole-Cell High Throughput Screening of a SoftFocus Library: Structure-Activity Relationship and Target Identification Studies” (J Med Chem, 2017).
# Tested on: Mycobacterium tuberculosis
# Assay: Antibacterial activity against Mycobacterium bovis BCG grown in 7H9 medium after 6 days by resazurin-based fluorescent method
# Type: functional
# Conditions: variant bovis BCG, 144 h
# Procedure, shortened: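 M. bovis BCG at 10⁵ CFU/ml in 7H9 with 0.025% tyloxapol and 2% glucose. Compounds tested as 10 two-fold dilutions from 50 μM. Incubated 6 days at 37 °C, then resazurin added for a further 48 h. Endpoint fluorescence read at excitation 530 nm, emission 590 nm.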
smiles,measurement,value
CN1CCN(c2ccc(NC(=O)c3cc(N(CCCN)Cc4ccccc4)ncn3)cc2)CC1,MIC,18.6 µM
